According to ChEMBL document CHEMBL1157565, “Discovery of 1-[3-(4-bromo-2-methyl-2h-pyrazol-3-yl)-4-methoxyphenyl]-3-(2,4-difluorophenyl)urea (nelotanserin) and related 5-hydroxytryptamine2A inverse agonists for the treatment of insomnia” (J Med Chem, 2010):
Active and inactive are the calls of the source. The calls are words filed in the database; no cut-off is given here.

Legend:
[1] = target: T1, 5-hydroxytryptamine receptor 2C (Homo sapiens, UniProt P28335); test: Displacement of [3H]DOI from human recombinant 5HT2C receptor expressed in HEK293 cells by scintillation counting; format: cell-based; settings: in the assay text read “[125I]DOI” for “[3H]DOI”
T1 sequence (P28335 whole entry): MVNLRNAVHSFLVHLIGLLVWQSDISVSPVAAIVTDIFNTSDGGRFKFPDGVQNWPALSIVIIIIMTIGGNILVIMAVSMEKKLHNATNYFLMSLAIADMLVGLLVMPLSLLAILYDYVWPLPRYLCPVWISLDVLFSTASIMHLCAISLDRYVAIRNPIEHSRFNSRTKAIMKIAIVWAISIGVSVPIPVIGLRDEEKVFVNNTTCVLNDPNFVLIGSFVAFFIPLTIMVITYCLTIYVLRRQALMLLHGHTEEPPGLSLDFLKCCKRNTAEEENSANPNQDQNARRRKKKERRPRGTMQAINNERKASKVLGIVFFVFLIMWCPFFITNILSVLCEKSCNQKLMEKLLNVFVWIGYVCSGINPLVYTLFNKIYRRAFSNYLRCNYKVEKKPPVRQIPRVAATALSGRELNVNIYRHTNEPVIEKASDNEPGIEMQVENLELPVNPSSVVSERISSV
Outline: (§1)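 Crude membranes (5-25 μg protein) from HEK293 cells stably expressing human 5-HT2A or 5-HT2C. Radioligand [125I]DOI at 0.5 nM final; 10 μM cold DOI defines nonspecific binding. Buffer 20 mM HEPES pH 7.4, 10 mM MgCl2; 1 h at room temperature. Eight concentrations (1 pM–10 μM), each in triplicate. Vacuum filtration on GF/C, Tris wash, scintillation counting; pKi.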

[2] = target: T2, 5-hydroxytryptamine receptor 2A (Homo sapiens, UniProt P28223); test: Displacement of [125I]DOI from human recombinant 5HT2A receptor expressed in HEK293 cells by scintillation counting
[3] = target: T2, 5-hydroxytryptamine receptor 2A; test: Activity at human 5HT2A receptor expressed in HEK293 cells assessed as [3H]inositol phosphate production by scintillation counting; format: functional, cell-based
Outline: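 HEK-293 cells transiently transfected with a mutated, constitutively active h5-HT2A receptor, labeled 18 h with […] [3H]myoinositol in serum- and myoinositol-free DMEM. Then 3 h at 37 °C in HBSS with LiCl (10 mM final), pargyline and compound. Lysis with ice-cold 0.1 M formic acid; total [3H]IP separated on AG1-X8 resin and counted by scintillation. Inverse-agonist pIC50.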

[4] = target: T2, 5-hydroxytryptamine receptor 2A; test: Displacement of [3H]DOI from human recombinant 5HT2A receptor expressed in HEK293 cells by scintillation counting; format: cell-based; settings: in the assay text read “[125I]DOI” for “[3H]DOI”; outline: as §1
[5] = AUC (0 to infinity) in Wistar rat at 1.0 mg/kg, po; format: ADME, organism-based; design: time infinity, dose 1 mg/kg, route oral; settings: plasma
Outline: (§2)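 Male Wistar rats, fasted overnight, single oral dose in 80% Tween-80/20% water. Jugular vein blood sampled serially over 24 h ([…]); sodium-heparin plasma stored at -70 °C, quantified by HPLC/MS/MS (LLOQ 1 ng/mL, ULOQ 2000 ng/mL). n = 2-3 animals; noncompartmental analysis; values as mean ± SD.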

[6] = Cmax in Wistar rat at 1.0 mg/kg, po; format: ADME, organism-based; design: dose 1 mg/kg, route oral; settings: in vivo; outline: as §2
[7] = Tmax in Wistar rat at 1.0 mg/kg, po; format: ADME, organism-based; design: dose 1 mg/kg, route oral; settings: in vivo; outline: as §2
[8] = Half life in Wistar rat at 1.0 mg/kg, po; format: ADME, organism-based; design: dose 1 mg/kg, route oral; settings: in vivo; outline: as §2
Rattus norvegicus [9] = test: Effect on behavioral activity in Wistar rat assessed as increase in non-rapid eye movement delta power at 1 mg/kg, po after 2 hrs; format: functional, organism-based; design: dose 1 mg/kg
Outline: (§3)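 Male Wistar rats (300 ± 25 g) implanted for continuous EEG/EMG recording, 1 week recovery. Repeated-measures design: each rat received each treatment, including 80% Tween-80 vehicle, in random order by oral gavage. Non-REM sleep parameters scored hourly after dosing; at least five rats per compound.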

Rattus norvegicus [10] = test: Effect on behavioral activity in Wistar rat assessed as increase in non-rapid eye movement bout length at 1 mg/kg, po after 2 hrs; format: functional, organism-based; design: dose 1 mg/kg; outline: as §3
Rattus norvegicus [11] = test: Effect on behavioral activity in po dosed Sprague-Dawley rat assessed as reversal of DOI-induced inhibition of rearing behavior; format: functional
Outline: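 Adult male Sprague-Dawley rats dosed orally with compound 45 min before DOI (0.3 mg/kg), which lowers rearing. Fifteen minutes later, rearing recorded in photocell-monitored locomotor activity cages. A dose-response curve for reversal of DOI-induced rearing decrease yields an ED50.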

[12] = Half life in Wistar rat at 1.4 mg/kg, po; format: ADME, organism-based; design: dose 1.4 mg/kg, route oral; settings: in vivo; outline: as §2
[13] = Cmax in Wistar rat at 1.4 mg/kg, po; format: ADME, organism-based; design: dose 1.4 mg/kg, route oral; settings: in vivo; outline: as §2
Rattus norvegicus [14] = test: Effect on behavioral activity in Wistar rat assessed as increase in non-rapid eye movement delta power at 1.4 mg/kg, po after 4 hrs; format: functional, organism-based; design: dose 1.4 mg/kg; outline: as §3
[15] = Tmax in Wistar rat at 1.4 mg/kg, po; format: ADME, organism-based; design: dose 1.4 mg/kg, route oral; settings: in vivo; outline: as §2
Rattus norvegicus [16] = test: Effect on behavioral activity in Wistar rat assessed as decrease in number of non-rapid eye movement bouts at 1.4 mg/kg, po after 2 hrs; format: functional, organism-based; design: dose 1.4 mg/kg; outline: as §3
Rattus norvegicus [17] = test: Effect on behavioral activity in Wistar rat assessed as increase in non-rapid eye movement bout length at 1.4 mg/kg, po after 1 hrs; format: functional, organism-based; design: dose 1.4 mg/kg; outline: as §3
[18] = target: 5-hydroxytryptamine receptor 2A (Rattus norvegicus, UniProt P14842); test: Displacement of [125I]DOI from rat recombinant 5HT2A receptor by scintillation counting
[19] = AUC (0 to infinity) in Wistar rat at 1.4 mg/kg, po; format: ADME, organism-based; design: time infinity, dose 1.4 mg/kg, route oral; settings: plasma; outline: as §2
[20] = target: T1, 5-hydroxytryptamine receptor 2C; test: Displacement of [125I]DOI from human recombinant 5HT2C receptor expressed in HEK293 cells by scintillation counting
Rattus norvegicus [21] = test: Effect on behavioral activity in Wistar rat assessed as increase in non-rapid eye movement delta power at 1.4 mg/kg, po after 1 hr; format: functional, organism-based; design: dose 1.4 mg/kg; outline: as §3
Rattus norvegicus [22] = test: Effect on behavioral activity in Wistar rat assessed as increase in non-rapid eye movement delta power at 1.4 mg/kg, po after 2 hrs; format: functional, organism-based; design: dose 1.4 mg/kg; outline: as §3

T2 sequence (P28223 whole entry): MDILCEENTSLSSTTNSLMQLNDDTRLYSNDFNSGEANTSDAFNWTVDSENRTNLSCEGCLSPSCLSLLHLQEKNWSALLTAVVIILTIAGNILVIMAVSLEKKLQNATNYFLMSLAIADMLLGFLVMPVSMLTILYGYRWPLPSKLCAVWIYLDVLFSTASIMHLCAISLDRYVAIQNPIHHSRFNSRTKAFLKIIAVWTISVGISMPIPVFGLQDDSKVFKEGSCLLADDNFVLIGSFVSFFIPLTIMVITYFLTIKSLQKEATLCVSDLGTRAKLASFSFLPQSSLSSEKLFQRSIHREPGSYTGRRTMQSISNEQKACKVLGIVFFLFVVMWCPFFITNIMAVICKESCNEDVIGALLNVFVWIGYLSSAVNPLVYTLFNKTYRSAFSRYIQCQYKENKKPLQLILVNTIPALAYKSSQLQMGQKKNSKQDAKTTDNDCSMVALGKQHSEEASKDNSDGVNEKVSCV
Chain of 5-hydroxytryptamine receptor 2A (Rattus norvegicus, UniProt P14842) (P14842 whole entry): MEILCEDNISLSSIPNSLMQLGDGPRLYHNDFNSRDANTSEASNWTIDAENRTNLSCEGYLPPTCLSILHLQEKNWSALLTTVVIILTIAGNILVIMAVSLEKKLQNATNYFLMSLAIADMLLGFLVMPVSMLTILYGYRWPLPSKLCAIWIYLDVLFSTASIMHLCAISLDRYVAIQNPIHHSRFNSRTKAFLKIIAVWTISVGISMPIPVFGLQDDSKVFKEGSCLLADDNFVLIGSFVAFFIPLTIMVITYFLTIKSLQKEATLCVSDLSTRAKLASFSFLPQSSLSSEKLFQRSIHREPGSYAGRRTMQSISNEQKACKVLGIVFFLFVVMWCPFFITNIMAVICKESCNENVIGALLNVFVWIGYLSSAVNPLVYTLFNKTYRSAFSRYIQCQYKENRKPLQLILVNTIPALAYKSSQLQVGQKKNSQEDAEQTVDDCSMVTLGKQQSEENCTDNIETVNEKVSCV

Row | Compound | Ki [1] | IC50 ([3]; read-out: pIC50 (converted)) | Ki [4] | also measured
1 | COc1ccc(NC(=O)Nc2ccc(C(C)C)cc2)cc1-c1c(Br)cnn1C | 25.1 nM | 2.51 nM |  | Ki [2]: 0.316 nM
2 | COc1ccc(NC(=O)Nc2cccc(Cl)c2)cc1-c1c(Br)cnn1C | 15.8 nM | 0.398 nM | 0.251 nM | 
3 | Cn1ncc(Br)c1-c1cccc(NC(=O)Nc2ccc(OC(F)(F)F)cc2)c1 |  |  |  | IC50 [3]: 120 nM
4 | COc1ccc(NC(=O)Nc2ccc(Cl)cc2)cc1-c1ccnn1C | 158 nM | 1 nM |  | 
5 | Cn1ncc(Br)c1-c1cc(NC(=O)Nc2ccc(Cl)cc2)ccc1OCc1ccc(Cl)cc1 | 251 nM | 12.6 nM | 20 nM | 
6 | Cn1ncc(Br)c1-c1cccc(NC(=O)Nc2ccc(Cl)cc2)c1 |  |  |  | IC50 [3]: 19 nM
7 | COc1ccc(NC(=O)Nc2ccc(Cl)cc2)cc1-c1c(Br)cnn1C | 10 nM | 0.794 nM | 0.501 nM | AUC(0-inf) [5]: 281 ng·h/mL; Cmax [6]: 45 ng/mL; Tmax [7]: 3 h; half-life [8]: 3 h; Activity (Rattus norvegicus [9]): Active; Activity (Rattus norvegicus [10]): Active; ED50 (Rattus norvegicus [11]): 0.5 mg/kg; IC50 [3]: 0.7 nM
8 | COc1ccc(NC(=O)Nc2ccc(F)cc2F)cc1-c1c(Br)cnn1C [NELOTANSERIN] | 158 nM | 0.631 nM |  | half-life [12]: 3 h; Cmax [13]: 44 ng/mL; Activity (Rattus norvegicus [14]): Active; Tmax [15]: 3 h; Activity (Rattus norvegicus [16]): Active; ED50 (Rattus norvegicus [11]): 0.7 mg/kg; Activity (Rattus norvegicus [17]): Active; Ki [18]: 5.01 nM; Ki [2]: 0.631 nM; AUC(0-inf) [19]: 298 ng·h/mL
9 | Cn1ncc(Br)c1-c1cc(NC(=O)Nc2ccc(Cl)cc2)ccc1OC(F)(F)F | 15.8 nM | 15.8 nM | 0.794 nM | 
10 | COc1ccc(NC(=O)Nc2cccc(C#N)c2)cc1-c1c(Br)cnn1C |  | 6.31 nM | 0.501 nM | Ki [20]: 63.1 nM
11 | COc1ccc(NC(=O)Nc2ccc(Cl)cc2)cc1-c1c(Br)cnn1C(C)C | 2.51 nM | 1.26 nM | 0.501 nM | 
12 | COc1ccc(NC(=O)Nc2ccc(OC)c(-c3c(Br)cnn3C)c2)cc1 | 126 nM | 0.398 nM | 0.501 nM | 
13 | Cn1ncc(Br)c1-c1cc(NC(=O)Nc2ccc(Cl)cc2)ccc1O | 50.1 nM |  |  | Ki [2]: 0.398 nM
14 | COc1ccc(NC(=O)Nc2cccc(C(F)(F)F)c2)cc1-c1c(Br)cnn1C | 15.8 nM | 0.398 nM |  | Ki [2]: 0.398 nM
15 | COc1ccc(NC(=O)Nc2ccc(F)cc2)cc1-c1c(Br)cnn1C |  | 0.251 nM | 0.251 nM | half-life [12]: 2 h; Activity (Rattus norvegicus [21]): Active; Cmax [13]: 85 ng/mL; Ki [20]: 31.6 nM; Activity (Rattus norvegicus [22]): Active; Tmax [15]: 4 h; Activity (Rattus norvegicus [16]): Active; ED50 (Rattus norvegicus [11]): 0.7 mg/kg; AUC(0-inf) [19]: 507 ng·h/mL
16 | COc1ccc(NC(=O)Nc2ccc(N(C)C)cc2)cc1-c1c(Br)cnn1C |  | 50.1 nM | 1.58 nM | Ki [20]: 398 nM
17 | COc1ccc(NC(=O)Nc2cccc(C(C)=O)c2)cc1-c1c(Br)cnn1C | 251 nM | 3.98 nM | 2.51 nM | 
18 | COc1ccc(NC(=O)Nc2ccc(Br)cc2)cc1-c1c(Br)cnn1C |  | 0.501 nM | 0.251 nM | Ki [20]: 3.98 nM
